Format in all cases: functional, cell-based
Test [1] deals with A549. In words: Cytotoxicity against human A549 cells after 48 hrs by MTT assay. The settings on record: A549, 48 h. The method in brief:
(§1)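 Cells grown in RPMI-1640 or DMEM with 10% FBS, 5% CO2, 37 °C, at 1 × 10^5 cells/mL. Adherent lines (A-549, MCF-7, SMMC-7721, SW480) were left to attach 12 h before dosing; suspension HL-60 was seeded just before dosing. Exposed 48 h to 0.064, 0.32, 1.6, 8 and 40 μM in triplicate, with cisplatin as positive control. MTT viability read-out; IC50 by Reed and Muench method.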
(In general: Formazan colour is commonly taken as a measure of viable cells.)

The subject of test [2] is SW480. As to the kind of experiment: Cytotoxicity against human SW480 cells after 48 hrs by MTT assay. The settings on record: SW480, 48 h. A digest of the protocol: as §1
Test [3] relates to HL-60. In words: Cytotoxicity against human HL60 cells after 48 hrs by MTT assay. The settings on record: HL-60, 48 h. A digest of the protocol:
as §1

Test [4] deals with MCF7. In words: Cytotoxicity against human MCF7 cells after 48 hrs by MTT assay. The settings on record: MCF7, 48 h. A digest of the protocol: as §1
Test [5] has as its system SMMC-7721. In words: Cytotoxicity against human SMMC7721 cells after 48 hrs by MTT assay. The settings on record: SMMC-7721, 48 h. A digest of the protocol: as §1

Structures are written as SMILES. A value given as a limit tells only on which side of the number the result lay.

For `CC[C@@]12CC(C(=O)OC)=C3Nc4ccccc4[C@@]34CCN([C@H](CC(C)=O)[C@@H]3O[C@@H]31)[C@@H]24` [MELODININE S], the IC50 turned out to be 15.2 µM in test [1]; 13.5 µM in test [2]; 4.8 µM in test [3]; 7 µM in test [4]; 11.2 µM in test [5].
For the molecule `COC(=O)C1=C2Nc3ccccc3[C@@]23CCN2CC=C[C@@]([C@@H](C)OC(C)=O)(C1)[C@H]23`, the IC50 amounted to 15.5 µM in test [1]; 15 µM in test [2]; 5.8 µM in test [3]; 14.2 µM in test [4]; 6 µM in test [5].
In the same order, the values of `COC(=O)C1=C2Nc3ccccc3[C@@]23CCN2[C@H](CC(C)=O)C=C[C@@]([C@@H](C)O)(C1)[C@H]23` [MELODININE R] are 3.9 µM, 1.6 µM, 0.7 µM, 1.8 µM and 3.3 µM.
Turning to `CC[C@]12C=C[C@@H](CC(C)=O)N3CC[C@]4(C(=C(C(=O)OC)C1)Nc1ccccc14)[C@@H]32`, the concentration for half-maximal inhibition (IC50) in test [1] worked out at 0.6 µM; in test [2] it was 0.5 µM; in test [3] it was 0.2 µM; in test [4], 0.4 µM; in test [5], 0.3 µM.
In the same order, the values of `CC[C@@]12CC(C(=O)OC)=C3Nc4ccccc4[C@@]34CCN(C[C@@H]3O[C@@H]31)[C@@H]24` [LOCHNERICINE] are above 40 µM, above 40 µM, 15.5 µM, above 40 µM and 24.7 µM.
For `CC[C@]12C=CCN3CC[C@]4(C(=C(C(=O)OC)C1)Nc1ccc(O)cc14)[C@@H]32` [MELODININE P] the same measures were above 40 µM, above 40 µM, 28.1 µM, above 40 µM and above 40 µM.
In the case of `CC[C@]12C=CCN3CC[C@]4(C(=C(C(=O)OC)C1)Nc1cc(O)c(COC)cc14)[C@@H]32` [MELODININE O], the IC50 in test [1] was 18.2 µM; in test [2], 14.9 µM; in test [3], 10 µM; in test [4], 15.7 µM; in test [5], 15.2 µM.
Regarding `CC[C@]12C=CCN3CC[C@]4(C(=C(C(=O)OC)C1)Nc1cc(O)c(C)cc14)[C@@H]32` [MELODININE N], the 50% inhibitory concentration (IC50) came out at 18.5 µM in test [1]; 15.1 µM in test [2]; 3.5 µM in test [3]; 15 µM in test [4]; 15.5 µM in test [5].
For `CC[C@]12C=CCN3CC[C@]4(C(=C(C(=O)OC)C1)Nc1cc(O)ccc14)[C@@H]32` the same measures were 17.6 µM, above 40 µM, 6 µM, above 40 µM and 15.5 µM.
Consider `COC(=O)C1=C2Nc3cc(OC)ccc3[C@@]23CCN2CC=C[C@@]([C@@H](C)O)(C1)[C@H]23`, for which the half-inhibitory concentration (IC50) in test [1] is 19.7 µM; in test [2], 13.1 µM; in test [3], 6.3 µM; in test [4] it was 21.3 µM; in test [5], 16 µM.
In the case of `CC[C@]12C=CCN3CC[C@]4(C(=C(C(=O)OC)C1)Nc1cc(OC)ccc14)[C@@H]32`, the half-maximal inhibitory concentration (IC50) in test [1] stood at 1 µM; in test [2], 2.4 µM; in test [3] it was 0.5 µM; in test [4] it was 0.2 µM; in test [5], 1.1 µM.
As for `CC[C@]12C=CCN3CC[C@]4(C(=C(C(=O)OC)C1)Nc1ccccc14)[C@@H]32` [TABERSONINE], the IC50 in test [1] is 14.7 µM; in test [2] it was 12.1 µM; in test [3], 4.5 µM; in test [4], 9.9 µM; in test [5], 5.6 µM.

As usually defined, the IC50 is the concentration needed to halve the response being measured. Low readings indicate inhibition by little substance, high ones a need for much substance.

For the origin of these results see ChEMBL document CHEMBL2010802, “Melodinines M-U, cytotoxic alkaloids from Melodinus suaveolens” (J Nat Prod, 2012).
